Measurements published in ChEMBL document CHEMBL1155278, “3,4-Diaryl-isoxazoles and -imidazoles as potent dual inhibitors of p38alpha mitogen activated protein kinase and casein kinase 1delta” (J Med Chem, 2009).

Legend:
[1] = target: Homeodomain-interacting protein kinase 3 (Homo sapiens) (UniProt Q9H422); test: Inhibition of HIPK3 assessed as residual activity at 10 uM by Cherenkov counting relative to control
Outline: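 Single-point profiling at 10 µM in a panel of 78 protein kinases. Kinase activity is expressed as a percentage relative to control assays without compound.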

[2] = target: T1, Serine/threonine-protein kinase D1 (Homo sapiens) (UniProt Q15139); test: Inhibition of PKD1 assessed as residual activity at 10 uM by Cherenkov counting relative to control in presence of 50 uM ATP
T1 sequence (whole entry): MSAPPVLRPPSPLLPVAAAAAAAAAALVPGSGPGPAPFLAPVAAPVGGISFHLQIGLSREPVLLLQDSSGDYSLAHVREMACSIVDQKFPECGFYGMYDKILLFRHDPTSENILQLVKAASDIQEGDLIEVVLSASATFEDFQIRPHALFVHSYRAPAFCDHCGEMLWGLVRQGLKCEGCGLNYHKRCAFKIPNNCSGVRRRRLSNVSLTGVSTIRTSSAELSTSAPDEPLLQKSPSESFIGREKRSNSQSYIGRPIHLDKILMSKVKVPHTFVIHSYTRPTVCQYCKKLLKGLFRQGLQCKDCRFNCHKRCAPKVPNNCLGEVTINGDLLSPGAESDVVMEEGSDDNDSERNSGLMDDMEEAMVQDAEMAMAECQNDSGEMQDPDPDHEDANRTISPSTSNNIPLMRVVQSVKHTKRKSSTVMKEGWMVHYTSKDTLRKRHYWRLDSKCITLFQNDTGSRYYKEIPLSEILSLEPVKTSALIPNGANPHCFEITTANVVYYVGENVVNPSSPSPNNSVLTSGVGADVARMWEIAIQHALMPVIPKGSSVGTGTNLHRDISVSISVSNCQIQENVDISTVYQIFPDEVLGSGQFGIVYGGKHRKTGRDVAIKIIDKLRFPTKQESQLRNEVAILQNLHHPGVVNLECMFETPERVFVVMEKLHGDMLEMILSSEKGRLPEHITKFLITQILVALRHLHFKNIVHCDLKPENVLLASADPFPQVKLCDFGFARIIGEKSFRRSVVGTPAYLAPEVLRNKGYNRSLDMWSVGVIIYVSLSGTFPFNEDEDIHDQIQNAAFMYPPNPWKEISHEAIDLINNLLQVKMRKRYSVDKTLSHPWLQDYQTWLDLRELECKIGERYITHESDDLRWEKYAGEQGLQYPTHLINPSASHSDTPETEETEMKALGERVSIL
Outline: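 Single-concentration profiling at 10 μM in a 78-kinase panel. Kinase activity is expressed as a percentage of control assays run without compound.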

[3] = target: Serine/threonine-protein kinase PAK 6 (Homo sapiens) (UniProt Q9NQU5); test: Inhibition of PAK6 assessed as residual activity at 10 uM by Cherenkov counting relative to control in presence of 20 uM ATP
[4] = Inhibition of PHK assessed as residual activity at 10 uM by Cherenkov counting relative to control
[5] = target: T2, Inhibitor of nuclear factor kappa-B kinase subunit beta (Homo sapiens) (UniProt O14920); test: Inhibition of IKK-beta assessed as residual activity at 0.1 uM by Cherenkov counting relative to control in presence of 5 uM ATP
T2 sequence (whole entry): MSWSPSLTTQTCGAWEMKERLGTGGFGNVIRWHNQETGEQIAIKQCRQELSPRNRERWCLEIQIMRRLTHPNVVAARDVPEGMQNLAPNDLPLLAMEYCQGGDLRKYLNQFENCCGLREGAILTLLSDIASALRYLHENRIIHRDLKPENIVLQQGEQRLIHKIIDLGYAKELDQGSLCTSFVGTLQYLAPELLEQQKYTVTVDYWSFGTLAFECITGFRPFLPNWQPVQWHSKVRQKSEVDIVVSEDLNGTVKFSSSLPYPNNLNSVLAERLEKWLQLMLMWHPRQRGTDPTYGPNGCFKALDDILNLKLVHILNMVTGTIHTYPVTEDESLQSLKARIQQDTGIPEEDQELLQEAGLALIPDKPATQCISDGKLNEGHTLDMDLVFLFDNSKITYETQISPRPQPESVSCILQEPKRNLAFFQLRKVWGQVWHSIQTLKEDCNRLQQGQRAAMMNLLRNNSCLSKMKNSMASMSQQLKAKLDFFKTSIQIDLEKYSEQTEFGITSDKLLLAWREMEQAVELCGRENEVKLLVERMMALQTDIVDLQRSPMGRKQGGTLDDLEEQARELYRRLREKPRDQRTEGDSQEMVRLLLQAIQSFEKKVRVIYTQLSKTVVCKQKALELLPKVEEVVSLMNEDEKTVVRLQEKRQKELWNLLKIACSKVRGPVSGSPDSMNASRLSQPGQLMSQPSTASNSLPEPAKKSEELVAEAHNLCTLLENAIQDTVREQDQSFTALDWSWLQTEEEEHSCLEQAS
Outline: (§1)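 Single-concentration screen at 0.1 µM across a panel of 76 protein kinases. Each kinase was run at an ATP concentration approximating its ATP Km. Results are % mean residual activity versus control assays without compound (n = 3 ± SD).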

[6] = target: SRSF protein kinase 1 (Homo sapiens) (UniProt Q96SB4); test: Inhibition of SRPK1 assessed as residual activity at 0.1 uM by Cherenkov counting relative to control in presence of 50 uM ATP
Outline: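 Single-concentration screen at 0.1 μM in a 76-kinase panel. ATP for each kinase was set near its Km for ATP. Residual activity is given as a percentage of control assays without compound, mean of n = 3 ± SD.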

[7] = target: Tyrosine-protein kinase BTK (Homo sapiens) (UniProt Q06187); test: Inhibition of BTK assessed as residual activity at 0.1 uM by Cherenkov counting relative to control in presence of 50 uM ATP; outline: as §1
Sequence of Tyrosine-protein kinase BTK (Homo sapiens) (Q06187 whole entry): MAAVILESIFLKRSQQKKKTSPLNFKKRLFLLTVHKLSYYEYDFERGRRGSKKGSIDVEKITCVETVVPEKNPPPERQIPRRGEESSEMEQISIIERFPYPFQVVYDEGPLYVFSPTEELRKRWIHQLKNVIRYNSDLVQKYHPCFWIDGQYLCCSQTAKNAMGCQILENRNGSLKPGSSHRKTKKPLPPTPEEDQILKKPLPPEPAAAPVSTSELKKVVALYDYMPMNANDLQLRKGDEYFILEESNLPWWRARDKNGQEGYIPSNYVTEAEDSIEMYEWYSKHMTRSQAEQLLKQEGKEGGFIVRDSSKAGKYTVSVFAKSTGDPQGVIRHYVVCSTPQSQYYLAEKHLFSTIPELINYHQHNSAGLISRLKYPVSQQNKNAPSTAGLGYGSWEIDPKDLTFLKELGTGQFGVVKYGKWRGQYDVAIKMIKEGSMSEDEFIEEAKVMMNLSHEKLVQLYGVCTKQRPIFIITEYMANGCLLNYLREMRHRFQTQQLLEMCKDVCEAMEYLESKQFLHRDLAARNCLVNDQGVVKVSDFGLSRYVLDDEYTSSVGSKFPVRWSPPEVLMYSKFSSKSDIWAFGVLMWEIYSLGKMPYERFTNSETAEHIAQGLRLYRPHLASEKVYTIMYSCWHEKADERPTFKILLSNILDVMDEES

Sequence of Homeodomain-interacting protein kinase 3 (Homo sapiens) (Q9H422 whole entry, looked up): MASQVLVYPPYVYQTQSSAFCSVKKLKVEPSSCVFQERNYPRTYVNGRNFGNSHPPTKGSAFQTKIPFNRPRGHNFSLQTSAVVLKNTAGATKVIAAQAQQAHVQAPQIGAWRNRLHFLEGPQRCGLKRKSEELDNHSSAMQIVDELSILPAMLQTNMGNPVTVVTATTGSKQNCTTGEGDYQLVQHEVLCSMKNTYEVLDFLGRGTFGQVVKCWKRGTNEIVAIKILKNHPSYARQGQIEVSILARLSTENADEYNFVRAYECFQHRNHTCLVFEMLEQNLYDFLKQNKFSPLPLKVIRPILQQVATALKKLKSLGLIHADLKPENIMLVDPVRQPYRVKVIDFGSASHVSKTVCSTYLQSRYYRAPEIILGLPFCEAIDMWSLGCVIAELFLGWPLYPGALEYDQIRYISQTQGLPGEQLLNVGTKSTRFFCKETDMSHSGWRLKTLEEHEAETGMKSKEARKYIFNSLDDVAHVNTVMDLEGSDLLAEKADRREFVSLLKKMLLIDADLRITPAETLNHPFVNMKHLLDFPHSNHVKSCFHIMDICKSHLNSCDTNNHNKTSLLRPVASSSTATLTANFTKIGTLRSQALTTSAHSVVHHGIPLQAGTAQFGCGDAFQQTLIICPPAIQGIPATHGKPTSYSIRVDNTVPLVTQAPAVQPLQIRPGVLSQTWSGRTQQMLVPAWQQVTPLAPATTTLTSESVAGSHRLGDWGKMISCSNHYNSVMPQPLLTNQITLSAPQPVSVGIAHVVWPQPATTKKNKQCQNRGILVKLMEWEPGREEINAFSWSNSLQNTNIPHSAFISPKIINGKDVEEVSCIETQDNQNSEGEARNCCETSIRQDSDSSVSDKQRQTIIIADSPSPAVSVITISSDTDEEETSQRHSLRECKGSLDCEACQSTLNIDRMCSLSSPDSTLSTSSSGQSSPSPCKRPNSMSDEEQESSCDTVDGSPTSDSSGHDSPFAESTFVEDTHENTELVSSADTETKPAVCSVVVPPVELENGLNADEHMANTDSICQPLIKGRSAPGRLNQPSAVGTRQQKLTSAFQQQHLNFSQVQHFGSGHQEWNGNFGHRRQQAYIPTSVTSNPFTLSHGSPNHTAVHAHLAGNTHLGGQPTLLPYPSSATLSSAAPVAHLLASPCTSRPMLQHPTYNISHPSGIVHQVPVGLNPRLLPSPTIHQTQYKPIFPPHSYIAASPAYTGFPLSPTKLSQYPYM
Sequence of Serine/threonine-protein kinase PAK 6 (Homo sapiens) (Q9NQU5 whole entry, looked up): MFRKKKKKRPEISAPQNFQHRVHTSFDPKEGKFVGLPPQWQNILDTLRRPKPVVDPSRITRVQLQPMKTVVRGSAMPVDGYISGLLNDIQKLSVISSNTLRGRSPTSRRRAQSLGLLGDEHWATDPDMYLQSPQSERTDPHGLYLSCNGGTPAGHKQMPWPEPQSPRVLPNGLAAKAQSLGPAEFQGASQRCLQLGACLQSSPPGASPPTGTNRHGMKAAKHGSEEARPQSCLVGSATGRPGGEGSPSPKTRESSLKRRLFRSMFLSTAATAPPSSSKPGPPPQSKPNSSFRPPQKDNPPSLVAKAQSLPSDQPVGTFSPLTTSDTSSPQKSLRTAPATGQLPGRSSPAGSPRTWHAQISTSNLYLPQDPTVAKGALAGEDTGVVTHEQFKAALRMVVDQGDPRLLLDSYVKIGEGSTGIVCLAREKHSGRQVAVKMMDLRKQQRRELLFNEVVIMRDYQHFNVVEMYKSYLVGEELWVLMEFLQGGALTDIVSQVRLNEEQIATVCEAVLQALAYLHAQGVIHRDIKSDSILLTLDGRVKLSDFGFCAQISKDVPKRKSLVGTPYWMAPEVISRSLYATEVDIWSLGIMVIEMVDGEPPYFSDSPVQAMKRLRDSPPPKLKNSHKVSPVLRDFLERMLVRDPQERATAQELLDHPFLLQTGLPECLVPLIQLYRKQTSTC
Sequence of SRSF protein kinase 1 (Homo sapiens) (Q96SB4 whole entry): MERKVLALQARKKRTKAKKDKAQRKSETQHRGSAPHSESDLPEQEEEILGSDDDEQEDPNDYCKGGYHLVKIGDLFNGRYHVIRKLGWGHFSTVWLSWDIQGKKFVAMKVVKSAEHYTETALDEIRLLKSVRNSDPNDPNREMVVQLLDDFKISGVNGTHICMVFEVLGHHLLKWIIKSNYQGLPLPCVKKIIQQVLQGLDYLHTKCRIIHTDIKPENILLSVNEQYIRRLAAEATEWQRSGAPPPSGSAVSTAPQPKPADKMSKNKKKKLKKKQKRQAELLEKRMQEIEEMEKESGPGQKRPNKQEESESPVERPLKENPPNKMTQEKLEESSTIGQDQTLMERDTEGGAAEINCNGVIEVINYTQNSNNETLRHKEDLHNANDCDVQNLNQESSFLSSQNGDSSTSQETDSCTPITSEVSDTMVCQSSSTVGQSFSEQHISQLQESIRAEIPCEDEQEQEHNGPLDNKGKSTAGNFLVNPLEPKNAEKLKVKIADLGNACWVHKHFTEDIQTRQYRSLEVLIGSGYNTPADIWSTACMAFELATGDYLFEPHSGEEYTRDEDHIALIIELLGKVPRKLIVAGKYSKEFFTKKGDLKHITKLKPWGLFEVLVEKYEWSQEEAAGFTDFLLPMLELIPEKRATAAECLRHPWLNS

Activity [1]	Activity [2]	Activity [3]	Activity [4]	Activity [5]	Activity [6]	Activity [7]	SMILES
100%	89%	102%	99%				CC(C)c1noc(-c2ccc(F)cc2)c1-c1ccncc1
92%	60%	100%	96%				CC(C)c1onc(-c2ccc(F)cc2)c1-c1ccncc1
				87%	97%	105%	COc1ccc(/C=C/C(=O)Nc2cc(-c3[nH]c([S+](C)[O-])nc3-c3ccc(F)cc3)ccn2)c(OC)c1 (centres undefined)
				84%	91%	92%	COc1ccc(/C=C/C(=O)Nc2cc(-c3[nH]c(SC)nc3-c3ccc(F)cc3)ccn2)c(OC)c1
